KCNQ1 act = human KCNQ1 channel potentiation or activation. CHO-K1 KCNQ1, thallium flux FluxOR fluorescence; stronger effect = higher value. B-score at 10 µM. 0.35% of 310,000 active;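 active means fluorescence ratio B-score, a plate-corrected score, at least three library SD, with initial intensity B-score within 5 SD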
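Assay system: CHO-K1 cells stably expressing KCNQ1. Medium: assay buffer for compound exposure, DMSO matched across wells. Timing: 37 °C overnight plating, 90-min dark dye load, 20-min compound pretreatment. Signal: kinetic FluxOR fluorescence, 10 s baseline plus 110 s post-stimulus.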
KCNQ1 block = inhibitors of human KCNQ1 potassium channel | P51787 | CHO-K1 KCNQ1, FluxOR thallium flux fluorescence; stronger effect = higher value | B-score at 10 µM | 1.3% of 310,000 active | AID 2642;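 active means compounds whose thallium flux B-score, printed positive for inhibition, exceeds three library SD while starting fluorescence stays within three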;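 further: channel opened by potassium depolarization with thallium stimulus after 20 min compound exposure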
KCNK3 inh = human KCNK3 channel inhibition, primary screen; O14649; CHO-KCNK3 thallium flux, FluxOR fluorescence; stronger effect = lower value; B-score at 10 µM; 0.84% of 340,000 active;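 active means B-score under library mean minus 4 SD, starting fluorescence ratio at most library mean plus 5 SD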;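 further: more negative B-score means stronger inhibition of thallium flux through KCNK3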
hERG rescue = compounds protecting human hERG from proarrhythmic drug block; activation (rescue from dofetilide block), less the hit threshold, % at 10 µM; CHO-hERG, FluxOR thallium flux, dofetilide IC70 present; 0.51% of 310,000 active; Q12809;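 active means activation above the mean of controls blocked by dofetilide plus 5 SD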;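 further: thallium influx through hERG after potassium depolarization seen as dye fluorescence rise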
KCNK9 block = blocks the human KCNK9 two-pore domain potassium channel. 1.2% of 310,000 active. HEK293 KCNK9, FluxOR thallium flux fluorescence; stronger effect = lower value. B-score at 10 µM. Q9NPC2;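 active means ratio B-score over 3 SD below the library mean, with starting fluorescence within 5 SD of its mean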;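 further: negative B-score means less thallium flux so channel inhibition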
Kir21 block = blocks the mouse Kir2.1 inward-rectifier potassium channel | 0.85% of 310,000 active | B-score at 10 µM | AID 1672 | HEK293-Kir2.1, FluxOR thallium flux fluorescence; stronger effect = lower value;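 active means fluorescence ratio B-score at or below minus 3 SD of library scores, with starting-brightness B-score within 2 SD, cut at about -4.2 in these data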;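 further: channel flux triggered by added potassium and thallium sulfate stimulus; B-score of peak minus minimum fluorescence over baseline after thallium stimulus; more negative B-score means stronger Kir2.1 block with less thallium influx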
Target sequence (P35561 whole entry, looked up): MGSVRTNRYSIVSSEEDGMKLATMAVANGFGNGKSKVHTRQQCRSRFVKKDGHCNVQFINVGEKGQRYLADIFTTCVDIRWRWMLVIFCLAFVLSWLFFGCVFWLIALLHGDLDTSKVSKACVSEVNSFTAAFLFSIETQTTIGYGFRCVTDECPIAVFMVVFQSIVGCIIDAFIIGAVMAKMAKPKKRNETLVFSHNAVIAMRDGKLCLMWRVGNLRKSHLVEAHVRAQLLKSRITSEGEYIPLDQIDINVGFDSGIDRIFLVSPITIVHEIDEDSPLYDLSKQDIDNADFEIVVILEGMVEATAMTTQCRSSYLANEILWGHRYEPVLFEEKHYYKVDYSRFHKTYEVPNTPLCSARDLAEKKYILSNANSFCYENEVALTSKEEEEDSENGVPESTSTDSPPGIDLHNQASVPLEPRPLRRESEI
* marks the source's active call; other numbers are inactive results; i = inactive; x = not tested or not shown. Rows were chosen to be rich in hits. Some 3.8% of all compounds tested hit in one or more screens of this group.

SMILES	KCNQ1 act	KCNQ1 block	KCNK3 inh	hERG rescue	KCNK9 block	Kir21 block
O=C(CSc1nc2ccccc2c(=O)n1-c1ccc(F)cc1F)Nc1ccc2c(c1)CCC2	i	i	i	-11	-7.6*	0.59
O=C1C=C(/C=C/C2C=CC=CC2)C[C@@H](c2ccc(Cl)cc2)C1 (some centres not stated)	x	x	i	x	x	x
CCOC(=O)c1c(-c2ccccc2)oc2ccc(O)c(CN3CCCC3)c12	i	i	i	-17	i	-12*
COc1ccc(/C=C/C(=O)NC(=S)NNC(=O)c2cccs2)cc1	i	i	i	16*	i	1.6
CCCC[C@H](CN(N=O)[C@@H](Cc1ccccc1)CN(C)N=O)N(CCc1ccccc1)N=O	i	6*	i	-5	i	0
Cc1ccc(S(=O)(=O)Nc2c(C)nn(C)c2C)c(C)c1	i	i	i	-9	i	-0.33
Clc1ccccc1CSc1nncn1NC/C=C/c1ccccc1	i	i	i	-11	i	-6.6*
CC(=O)c1cc2c(cc1NS(=O)(=O)c1ccc3c(c1)OCCO3)OCO2	i	i	i	5.1*	i	1.7
C[C@@H](CC#N)CN1CC[C@H](C(C)(C)C)CCC1=O	i	i	i	5.0*	i	-1.2
Cc1cc(Cl)c(S(=O)(=O)N2CCN(c3ccc(F)cc3)CC2)cc1OCC(N)=O	i	i	i	6.0*	i	-0.07
O=C(CCNC(=O)c1ccc([N+](=O)[O-])cc1)NC1CCCCCC1	x	x	i	x	x	x
O=C1/C(=C\c2ccc(Br)o2)Cc2ccccc21	i	i	i	-5	-9.9*	-0.61
O=C(Nc1cccc(F)c1)Nc1ccnn1C1CCN(C(=O)c2cscn2)CC1	i	i	i	-12	i	1.7
Cc1ccc(NC(=O)c2cccs2)cc1	i	i	i	-3	i	0.06
Cc1ccc2c(CN3CCC(C)CC3)cc(=O)oc2c1C	i	i	i	-3	i	0.01
Cc1ccc(C)c(OCCC(=O)N2CCN(S(=O)(=O)c3cc(C)ccc3C)CC2)c1	i	i	i	-13	i	-0.82
CCC(=O)N=c1sc2c(OC)ccc(OC)c2n1C	i	i	i	-11	i	1.1
C/C(=N\N=C(N)N)c1cc(Cl)ccc1Cl	i	i	i	-5	i	-5.8*
O=C(CSc1ccc2ccccc2c1)N1CCN(c2ccc(O)cc2)CC1	i	i	i	-2	i	-4.2*
CCOc1ccc(OCCCCOc2ccccc2C(C)=O)cc1	i	7*	i	-16	i	0.07
COc1ccc(OC)c(Nc2nc(-c3sc(N)nc3C)cs2)c1	i	i	i	-9	-6.7*	0.1
COc1cccc(C=NCC(C)N=Cc2cccc(OC)c2O)c1O (configuration not stated)	i	i	i	5.2*	i	0.12
COc1cc(NC(=O)c2ccc(F)cc2)c(OC)cc1NC(=O)CN1CCOCC1	i	i	i	-7	i	0
CN(C)CCOc1ccc2c(c1)Sc1ccccc1CC2=O	i	i	i	-2	i	-5.2*
O=[N+]([O-])c1ccc(Nc2nc(NCCO)nc(N3CCCC3)n2)cc1	i	i	i	-12	i	0.01
SMILES	KCNQ1 act	KCNQ1 block	KCNK3 inh	hERG rescue	KCNK9 block	Kir21 block
O=C1NC(=Nc2ccccc2Cl)S/C1=C\c1cccc([N+](=O)[O-])c1O	i	6*	i	-13	i	0
CCN1CCN(c2nc(-c3ccccc3)c3ccccc3n2)CC1	i	i	i	-18	i	-0.95
Cn1ncc(Br)c1N1C(=O)CCC1=O	i	i	i	-7	i	0.05
O=C(NCc1cccnc1)C(=O)Nc1nc(C23CC4CC(CC(C4)C2)C3)cs1	i	i	i	-15	i	-1.1
CCC1=C(c2ccc(OC)cc2)CCC(C(=O)O)C1C (configuration not stated)	x	x	i	x	x	x
CCN(CC)c1ccc2cc(-c3nc4ccccc4[nH]3)c(=O)oc2c1	i	27*	i	-53	i	-8.3
Cc1ccc(CNC(=O)C2CCCN(S(=O)(=O)N3CCC(C)CC3)C2)cc1 (configuration not stated)	i	i	i	-9	i	-0.24
O=S(=O)(NCCc1cccs1)c1ccc(Br)cc1	i	i	i	-13	i	-5.3*
CCc1nnc(NC(=O)c2cccc(S(=O)(=O)N3CCN(c4ccccc4)CC3)c2)s1	i	i	i	5.5*	i	1.1
CCN1CCN(CCOCCOc2ccccc2)CC1	i	i	i	-4	i	1.1
CS(=O)(=O)c1ccc(C(=O)OCc2nnc(-c3ccc(Cl)cc3)o2)cc1[N+](=O)[O-]	12*	i	i	-18	i	-1.1
Cc1[nH]c2ccc(F)cc2c1CCN(Cc1ccncc1)C(=S)Nc1ccccc1	i	i	i	-20	i	-0.21
CCC(C)Nc1nc(N)c([N+](=O)[O-])c(Nc2ccccc2OC)n1 (configuration not stated)	i	i	i	-5	-7.9*	0.38
COc1cccc(NC(=O)c2ccccc2OCc2c(C)noc2C)c1	x	x	-11*	x	x	x
COc1cc(/C=C/C(=O)OCC(=O)N(C)C2CCS(=O)(=O)C2)ccc1OC(F)F (configuration not stated)	i	i	i	-3	i	1
O=C(CNc1cc(S(=O)(=O)N2CCCC2)ccc1OCC(F)(F)F)Nc1ccc(SC(F)F)cc1	i	i	i	-3	i	0.92
COc1ccc(C(=O)CCS(=O)(=O)c2ccc(C)cc2)cc1OC	8*	i	i	-7	i	-2.2
CCOC(=O)c1sc(NC(=O)CCN2CC(C)OC(C)C2)c(C(=O)OCC)c1C (configuration not stated)	i	i	x	-11	i	0.59
Cc1cccc(NC(=O)c2nc[nH]c2C(=O)N[C@@H](Cc2ccccc2)C(=O)OCc2ccccc2)c1	i	i	i	-7	i	0.91
COc1ccc(CN(C)S(=O)(=O)c2nnc(NC(=O)c3ccccc3)s2)cc1OC	i	i	i	-6	i	-0.39
Nc1nc2c(F)c(F)c(F)cc2s1	i	i	i	-6	i	-1.5
OC(CNCc1ccc(F)cc1)(c1ccccc1)c1ccc(F)cc1 (configuration not stated)	i	i	i	-9	i	-6.5*
CCOc1ccc(NC(=O)CN(C)C(=O)c2cc(C)on2)cc1OCC	i	i	i	-13	i	-0.17

Compound activity (PubChem BioAssay)
